The results in this text go back to ChEMBL document CHEMBL4428077, “Synthesis and Biological Evaluation of N-((1-(4-(Sulfonyl)piperazin-1-yl)cycloalkyl)methyl)benzamide Inhibitors of Glycine Transporter-1” (J Med Chem, 2016).

Data set [1] concerns the target T1, Sodium- and chloride-dependent glycine transporter 1 (Homo sapiens, UniProt P48067).
T1 sequence (P48067 whole entry): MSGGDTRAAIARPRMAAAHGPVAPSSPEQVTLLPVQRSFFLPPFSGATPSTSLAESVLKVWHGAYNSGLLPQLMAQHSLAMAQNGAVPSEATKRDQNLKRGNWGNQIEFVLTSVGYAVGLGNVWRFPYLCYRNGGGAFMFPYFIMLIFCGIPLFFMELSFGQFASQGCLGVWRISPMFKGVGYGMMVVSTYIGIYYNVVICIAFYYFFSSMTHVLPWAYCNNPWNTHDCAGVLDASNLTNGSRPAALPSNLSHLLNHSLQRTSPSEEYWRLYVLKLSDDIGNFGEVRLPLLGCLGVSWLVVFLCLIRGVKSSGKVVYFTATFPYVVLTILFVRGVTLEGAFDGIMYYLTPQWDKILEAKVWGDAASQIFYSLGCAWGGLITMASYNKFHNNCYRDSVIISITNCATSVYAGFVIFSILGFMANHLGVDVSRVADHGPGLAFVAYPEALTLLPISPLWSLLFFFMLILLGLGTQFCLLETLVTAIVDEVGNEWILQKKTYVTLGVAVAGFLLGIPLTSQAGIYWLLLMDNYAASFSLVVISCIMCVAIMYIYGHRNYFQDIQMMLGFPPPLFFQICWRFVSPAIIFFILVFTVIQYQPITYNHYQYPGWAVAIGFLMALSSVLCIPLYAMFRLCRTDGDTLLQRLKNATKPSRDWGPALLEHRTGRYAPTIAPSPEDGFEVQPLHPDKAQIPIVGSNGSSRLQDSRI
The data set can be described thus: Inhibition of glycine transporter-1B in human JAR cells assessed as reduction in [14C]glycine uptake preincubated for 10 mins followed by [14C]glycine addition measured after 3 hrs by scintillation proximity assay. Type of data set: cell-based. The gist of the method: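 Whole-cell SPA in JAR cells, which endogenously express hGlyT-1b. Cells (50,000 per well) were attached overnight in RPMI/10% FBS at 37 °C, 5% CO₂. [¹⁴C]glycine was then added and incubated 3 h at 37 °C. The assay window was set with unlabeled glycine. A reference standard ran on each plate. IC₅₀ values are means of n ≥ 2.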
On the technique in general: SPA uses beads or plates that emit light when radiolabelled molecules are held near them.

Data set [2] is described as follows: Metabolic stability in human liver microsomes assessed as parent compound remaining at 3 uM incubated for 15 mins by LC-MS analysis. The class given is ADME, Microsome. The gist of the method: (§1)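 Liver microsomes incubated with compound at 3 μM for 15 min. Parent compound remaining was quantified by LC-MS.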
For orientation: Liver microsomes are a subcellular fraction often used to study metabolism.

Data set [3] in a line: Metabolic stability in rat liver microsomes assessed as parent compound remaining at 3 uM incubated for 15 mins by LC-MS analysis. Type of data set: ADME, Microsome. The conditions noted are these: liver microsomes, read-out: Stability. The gist of the method:
as §1

Data set [4] can be described thus: Thermodynamic solubility in pH 7.4 PBS by shake flask method. The class given is physicochemical. Particulars: read-out: Therm_solubility. The gist of the method: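 Thermodynamic shake-flask solubility in PBS, pH 7.4.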
Data set [5] in a line: Tmax in Sprague-Dawley rat plasma at 10 mg/kg, po administered as single dose by LC-MS/MS analysis. The class given is ADME, organism-based. The gist of the method: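 Groups of three drug-naive adult male Sprague–Dawley rats, single dose: IV 3.1 μmol/kg in 5% DMSO/10% Solutol in saline (5 mL/kg), or PO 15.7 μmol/kg in 5% Solutol/10% Captisol in 25 mM PBS adjusted to pH 2 with HCl. Plasma concentration–time data give the parameters; mean ± SD.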

In data set [6] the test system is Rattus norvegicus. The data set can be described thus: In vivo inhibition of glycine transporter-1 in Sprague-Dawley rat assessed as CSF glycine level at 0.3 mg/kg, po measured 2 hrs post dose by LC-MS/MS analysis relative to control. Type of data set: functional. On the set-up: scale not given: the % may be the effect or the level left. The gist of the method: (§2)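 Drug-naive adult male Sprague-Dawley rats, n = 4-5 per group, given a single oral dose of 0.4, 1.5, 4.7 or 15.7 μmol/kg. Vehicle was 5% Solutol + 10% Captisol in 25 mM PBS, pH 2. At 2 h, rats were killed by CO₂. CSF (50-100 μL) was taken from the cisterna magna, and brain and plasma were also collected. Glycine was measured by LC-MS/MS against a deuterated-glycine internal standard. Results given as % vehicle control (vehicle 30 min post-dose), mean ± SEM. Two-way ANOVA with Tukey test.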

Data set [7] relates to Rattus norvegicus. The experiment in a line: In vivo inhibition of glycine transporter-1 in Sprague-Dawley rat assessed as CSF glycine level at 1 mg/kg, po measured 2 hrs post dose by LC-MS/MS analysis relative to control. Type of data set: functional. On the set-up: scale not given: the % may be the effect or the level left. The gist of the method:
as §2

The subject of data set [8] is Rattus norvegicus. The experiment in a line: In vivo inhibition of glycine transporter-1 in Sprague-Dawley rat assessed as CSF glycine level at 3 mg/kg, po measured 2 hrs post dose by LC-MS/MS analysis relative to control. Type of data set: functional. On the set-up: scale not given: the % may be the effect or the level left. The gist of the method: as §2
Data set [9] relates to Rattus norvegicus. The data set can be described thus: In vivo inhibition of glycine transporter-1 in Sprague-Dawley rat assessed as CSF glycine level at 10 mg/kg, po measured 2 hrs post dose by LC-MS/MS analysis relative to control. Type of data set: functional. On the set-up: scale not given: the % may be the effect or the level left. The gist of the method:
as §2

The nature of data set [10]: Drug level in Sprague-Dawley rat CSF at 0.3 mg/kg, po measured 2 hrs post dose by LC-MS/MS analysis. Particulars: read-out: Drug uptake. Type of data set: ADME, organism-based, Cerebrospinal fluid. The gist of the method:
(§3)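 Drug-naive Sprague−Dawley rats (n = 4−5/group) were dosed orally once in 5% Solutol plus 20% Captisol in 25 mM PBS, pH 2, and euthanized 2 h later by CO₂. CSF was drawn from the cisterna magna. Drug was measured in CSF, brain and plasma; data as mean ± SEM.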

Data set [11] in a line: Drug level in Sprague-Dawley rat CSF at 1 mg/kg, po measured 2 hrs post dose by LC-MS/MS analysis. Type of data set: ADME, organism-based, Cerebrospinal fluid. Particulars: read-out: Drug uptake. The gist of the method:
as §3

A short description of data set [12]: Drug level in Sprague-Dawley rat CSF at 3 mg/kg, po measured 2 hrs post dose by LC-MS/MS analysis. The class given is ADME, organism-based, Cerebrospinal fluid. Particulars: read-out: Drug uptake. The gist of the method:
as §3

A short description of data set [13]: Drug level in Sprague-Dawley rat CSF at 10 mg/kg, po measured 2 hrs post dose by LC-MS/MS analysis. Type of data set: ADME, organism-based, Cerebrospinal fluid. Particulars: read-out: Drug uptake. The gist of the method:
as §3

Data set [14] is described as follows: Drug level in Sprague-Dawley rat brain at 0.3 mg/kg, po measured 2 hrs post dose by LC-MS/MS analysis. The class given is ADME, organism-based. The conditions noted are these: read-out: Drug uptake. The gist of the method:
as §3

Data set [15] is described as follows: Drug level in Sprague-Dawley rat brain at 1 mg/kg, po measured 2 hrs post dose by LC-MS/MS analysis. Type of data set: ADME, organism-based. Particulars: read-out: Drug uptake. The gist of the method:
as §3

The nature of data set [16]: Drug level in Sprague-Dawley rat brain at 3 mg/kg, po measured 2 hrs post dose by LC-MS/MS analysis. Type of data set: ADME, organism-based. The conditions noted are these: read-out: Drug uptake. The gist of the method: as §3
A short description of data set [17]: Drug level in Sprague-Dawley rat brain at 10 mg/kg, po measured 2 hrs post dose by LC-MS/MS analysis. The class given is ADME, organism-based. The conditions noted are these: read-out: Drug uptake. The gist of the method:
as §3

Data set [18] in a line: Drug level in Sprague-Dawley rat plasma at 0.3 mg/kg, po measured 2 hrs post dose by LC-MS/MS analysis. Type of data set: ADME, organism-based. The gist of the method:
as §3

Data set [19] is described as follows: Drug level in Sprague-Dawley rat plasma at 1 mg/kg, po measured 2 hrs post dose by LC-MS/MS analysis. Type of data set: ADME, organism-based. The gist of the method: as §3
A short description of data set [20]: Drug level in Sprague-Dawley rat plasma at 3 mg/kg, po measured 2 hrs post dose by LC-MS/MS analysis. Type of data set: ADME, organism-based. The gist of the method: as §3
A short description of data set [21]: Drug level in Sprague-Dawley rat plasma at 10 mg/kg, po measured 2 hrs post dose by LC-MS/MS analysis. The class given is ADME, organism-based. The gist of the method: as §3
Data set [22] is described as follows: Drug level in po dosed Sprague-Dawley rat plasma measured 2 hrs post dose by LC-MS/MS analysis. The class given is ADME, organism-based. Particulars: in vivo.
A short description of data set [23]: Drug level in cynomolgus monkey plasma at 3 mg/kg, po measured at 0.5 hr post dose by LC-MS/MS analysis. Type of data set: ADME, organism-based, Macaca fascicularis.
Data set [24] can be described thus: Protein binding in monkey plasma. The conditions noted are these: cynomolgus monkey, read-out: PPB (converted).

The structures appear in SMILES notation. pIC50: −log10 of the molar value.

What is called pIC50 is −log10 of the IC50, conventionally taken in molar units. In general, Tmax refers to the time from dosing to the highest level. `CC(NC(=O)c1ccc(C(F)(F)F)cc1Cl)C1(N2CCN(S(=O)(=O)c3cn(C)nn3)CC2)CCC(F)(F)CC1.Cl` (single isomer, unassigned; (+)): in [1], the pIC50 is 8.97. In addition, the Stability in data set [2] (microsomes, 0.25 h, 3 µM) is listed as 74%. Further, the remaining at 0.25 h, 3 µM in [3] worked out at 76%. For the same compound, in data set [4], the solubility thermodynamic came out at 22.2 µM. Also, the Tmax in data set [5] is 2.67 h. Besides, the Activity stood at 100.4% with Rattus norvegicus [6], 119.3% in the data set on Rattus norvegicus [7], 160.5% with Rattus norvegicus [8] and 326.4% in the data set with Rattus norvegicus [9]. Besides, the concentration at 2 h in data set [10] was under 1 ng/mL; in data set [11], 0.1 nM; in data set [12], 0.5 nM; in [13], 1.7 nM; in [14], 3.2 nM; in data set [15], 3.6 nM. Besides, the concentration at 2 h in data set [16] came out at 12.5 nM; in data set [17], 32.2 nM; in data set [18], 3.2 nM; in [19], 11.4 nM; in data set [20], 52.2 nM; in [21], 318 nM. In addition, in data set [22], the Drug uptake result is on record as “Dose-dependent effect”. In [23], this compound had a concentration at 0.5 h of 1.6 ng/mL. Besides, the fraction unbound in data set [24] was 0.19.
With `Cl.Cn1cc(S(=O)(=O)N2CCN(C3(CNC(=O)c4ccc(C(F)(F)F)cc4Cl)CCC(F)(F)CC3)CC2)nn1`, the pIC50 in data set [1] was 9.17. In addition, the remaining at 0.25 h, 3 µM in data set [2] (liver microsomes, read-out: Stability) was 60%; in data set [3], 85%. Moreover, in data set [4], the solubility thermodynamic worked out at 9.9 µM. Further, the Activity in the data set with Rattus norvegicus [6] was 106.6%; in the data set with Rattus norvegicus [7], 166%; with Rattus norvegicus [8] it was 251.8%; in the data set with Rattus norvegicus [9], 306.4%. Also, the concentration at 2 h is 2.7 nM in data set [10]; 3.7 nM in [11]; 4 nM in [12]; 7.5 nM in data set [13]; 7.5 nM in data set [14]; 13.1 nM in data set [15]. The concentration at 2 h in [16] is 39.2 nM; in [17], 64.9 nM; in [18], 18 nM; in data set [19], 76.9 nM; in data set [20], 204 nM; in data set [21], 432 nM.
